According to ChEMBL document CHEMBL1125306, “5,10-Methylenetetrahydro-5-deazafolic acid and analogues: synthesis and biological activities” (J Med Chem, 1992):

Legend:
[1] = tested on: Manca; assay: Compound was evaluated for the inhibition of Manca human lymphoma cell growth; type: functional, cell-based
Method in brief: (§1)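 Manca human lymphoma cells grown in RPMI medium with 10% fetal calf serum. Growth was estimated by tetrazolium reduction.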

[2] = molecular target: GAR formyltransferase (Lactobacillus casei); assay: Compound was evaluated for the inhibition of Glycinamide ribonucleotide formyl transferase (GAR) with formyl (6R) tetrahydrofolate as substrate
[3] = molecular target: T1, Dihydrofolate reductase (Homo sapiens, UniProt P00374); assay: Compound was evaluated for the inhibition of recombinant human Dihydrofolate reductase (DHFR); no inhibition
T1 sequence (P00374 whole entry): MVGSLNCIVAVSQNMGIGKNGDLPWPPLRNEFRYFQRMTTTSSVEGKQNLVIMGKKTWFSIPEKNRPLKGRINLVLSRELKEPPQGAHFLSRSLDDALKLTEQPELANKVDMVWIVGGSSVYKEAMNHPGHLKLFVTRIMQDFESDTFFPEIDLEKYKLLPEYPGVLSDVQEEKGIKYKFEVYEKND

[4] = molecular target: T2, Thymidylate synthase (Lactobacillus casei, UniProt P00469); assay: Compound was evaluated for the inhibition of Lactobacillus casei thymidylate synthase; set-up: species or system Lacticaseibacillus casei
T2 sequence (P00469 whole entry): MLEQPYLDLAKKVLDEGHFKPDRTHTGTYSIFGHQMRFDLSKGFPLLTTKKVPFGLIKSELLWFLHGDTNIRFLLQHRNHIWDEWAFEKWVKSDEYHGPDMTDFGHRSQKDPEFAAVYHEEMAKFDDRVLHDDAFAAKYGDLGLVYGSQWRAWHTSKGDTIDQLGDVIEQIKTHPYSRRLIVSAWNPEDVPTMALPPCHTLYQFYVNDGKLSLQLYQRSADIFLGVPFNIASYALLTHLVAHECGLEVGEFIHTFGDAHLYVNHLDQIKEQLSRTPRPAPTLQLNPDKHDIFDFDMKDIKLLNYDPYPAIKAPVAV

[5] = molecular target: T1, Dihydrofolate reductase; assay: Compound was evaluated for the inhibition of recombinant human Dihydrofolate reductase (DHFR)
[6] = molecular target: Dihydrofolate reductase (Lactobacillus casei, UniProt P00381); assay: Compound was evaluated for the inhibition of Lactobacillus casei DHFR; set-up: species or system Lacticaseibacillus casei
[7] = tested on: Manca; assay: Compound was evaluated for the inhibition of Manca human lymphoma cell growth; no inhibition; type: functional, cell-based; method in brief: as §1
[8] = molecular target: Thymidylate synthase (Homo sapiens, UniProt P04818); assay: Compound was evaluated for the inhibition of recombinant human thymidylate synthase
[9] = molecular target: T3, Dihydrofolate reductase (Homo sapiens) (UniProt P00374); assay: Percent inhibition against human DHFR; conditions: concentration not given here
T3 sequence (whole entry): T1 sequence (P00374 whole entry)

Thymidylate synthase (Homo sapiens, UniProt P04818), sequence (P04818 whole entry): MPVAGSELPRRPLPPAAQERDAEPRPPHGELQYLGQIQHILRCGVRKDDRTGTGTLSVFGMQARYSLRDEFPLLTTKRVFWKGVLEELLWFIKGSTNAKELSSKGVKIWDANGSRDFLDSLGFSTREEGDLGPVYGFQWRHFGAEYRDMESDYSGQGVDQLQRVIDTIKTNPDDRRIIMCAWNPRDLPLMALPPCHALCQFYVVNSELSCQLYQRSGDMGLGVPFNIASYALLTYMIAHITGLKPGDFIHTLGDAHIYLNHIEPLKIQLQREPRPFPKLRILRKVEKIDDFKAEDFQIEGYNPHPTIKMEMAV
Dihydrofolate reductase (Lactobacillus casei, UniProt P00381), sequence (P00381 whole entry): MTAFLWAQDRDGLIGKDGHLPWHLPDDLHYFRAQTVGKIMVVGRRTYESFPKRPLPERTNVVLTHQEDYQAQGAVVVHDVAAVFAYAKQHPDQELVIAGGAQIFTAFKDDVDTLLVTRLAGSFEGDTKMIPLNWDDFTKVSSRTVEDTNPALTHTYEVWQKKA

| IC50 [2] | IC50 [3] | IC50 [4] | IC50 [5] | IC50 [6] | IC50 [8] | inhibition [9] | SMILES | IC50 [1] | IC50 [7] |
| --- | --- | --- | --- | --- | --- | --- | --- | --- | --- |
| > 95 µM | > 95 µM | 95 µM | – | – | – | – | Cc1c2cnc3nc(N)nc(O)c3c2c(C)n1C | > 10 µM | – |
| – | – | – | > 40 µM | 5 µM | > 40 µM | 34% | Nc1nc(O)c2c(n1)NCC1CN(c3ccc(C(=O)NC(CCC(=O)O)C(=O)O)cc3)CC21 (stereo not drawn) | – | > 20 µM |
| – | – | > 100 µM | > 80 µM | – | – | 23% | Nc1nc(O)c2c(ncc3cn(-c4ccc(C(=O)NC(CCC(=O)O)C(=O)O)cc4)cc32)n1 (stereo not drawn) | 42 µM | – |
